According to ChEMBL document CHEMBL1275524, “Activities of antifungal agents against yeasts and filamentous fungi: assessment according to the methodology of the European Committee on Antimicrobial Susceptibility Testing” (2008):
Values after ≈ are worked out from the molar mass of the structure shown.

Assays:
[1] = test system: Sporothrix schenckii; assay: Antifungal activity against Sporothrix schenckii; type: functional
Outline: (§1)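 Broth microdilution following the EUCAST reference procedure for spore-forming moulds, in flat-bottom plates with RPMI 1640 plus 2% glucose. Inoculum was 2 × 10^5 to 5 × 10^5 CFU/ml. MICs were read visually at 24 and 48 h as 100% growth reduction versus a drug-free control for polyenes and azoles. MEC was used for caspofungin. Tests were run in duplicate and repeated twice.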

[2] = test system: Candida parapsilosis; assay: Antifungal activity against Candida parapsilosis by EUCAST method; type: functional; conditions: Lodderomyces parapsilosis
Outline: (§2)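 Broth microdilution in flat-bottom plates in RPMI 1640 with 2% glucose; inoculum 0.5 × 105 to 2.5 × 10^5 CFU/ml. MICs were read spectrophotometrically at 24 h. AMB endpoint: ≥90% growth reduction vs drug-free control well. Azole and CPF endpoint: 50% reduction in optical density. MFC was taken as the lowest concentration giving 99% killing.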

[3] = test system: Rhizopus; assay: Antifungal activity against Rhizopus species by EUCAST method; type: functional; conditions: read-out: MEC; outline: as §1
[4] = test system: Rhizomucor; assay: Antifungal activity against Rhizomucor species; type: functional
[5] = Antifungal activity against Rhinocladiella aquaspersa; type: functional
Outline: (§3)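 Dematiaceous fungi were tested by the EUCAST spore-forming mold reference procedure: flat-bottom microdilution plates, RPMI 1640 plus 2% glucose, inoculum 2 × 105 to 5 × 10^5 CFU/ml. Endpoints were read visually at 24 and 48 h. Polyenes and azoles: 100% growth reduction vs drug-free control. CPF: minimum effective concentration. Run in duplicate and repeated twice.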

[6] = test system: Aspergillus terreus; assay: Antifungal activity against Aspergillus terreus; type: functional
[7] = test system: Rhizopus arrhizus; assay: Antifungal activity against Rhizopus oryzae by EUCAST method; type: functional; conditions: read-out: MEC; outline: as §1
[8] = Antifungal activity against Rhinocladiella aquaspersa by EUCAST method; type: functional; outline: as §3
[9] = test system: Penicillium sp.; assay: Antifungal activity against Penicillium species; type: functional
[10] = test system: Clavispora lusitaniae; assay: Antifungal activity against Candida lusitaniae by EUCAST method; type: functional; outline: as §2
[11] = test system: Trichosporon asahii; assay: Antifungal activity against Trichosporon asahii by EUCAST method; type: functional
Outline: (§4)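 Nonfermentative yeasts were tested by the EUCAST microdilution recommendations with one change: plates were sealed and agitated at 350 rpm and 30°C for 48 h.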

[12] = test system: Trichosporon asahii; assay: Antifungal activity against Trichosporon asahii; type: functional; outline: as §4
[13] = test system: Curvularia lunata; assay: Antifungal activity against Curvularia lunata; type: functional
[14] = test system: Nakaseomyces glabratus; assay: Antifungal activity against Candida glabrata by EUCAST method; type: functional; outline: as §2
[15] = test system: Trichosporon inkin; assay: Antifungal activity against Trichosporon inkin; type: functional; outline: as §4
[16] = test system: Aspergillus flavus; assay: Antifungal activity against Aspergillus flavus; type: functional
[17] = test system: Cryptococcus gattii; assay: Antifungal activity against Cryptococcus neoformans var. gattii by EUCAST method; type: functional, Cryptococcus bacillisporus
Outline: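 EUCAST yeast microdilution, modified for nonfermentative yeasts: plates were sealed and agitated at 350 rpm and 30°C for 48 h.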

[18] = test system: Curvularia lunata; assay: Antifungal activity against Curvularia lunata by EUCAST method; type: functional; conditions: read-out: MEC; outline: as §3
[19] = test system: Curvularia australiensis; assay: Antifungal activity against Bipolaris australiensis; type: functional; outline: as §3
[20] = Antifungal activity against Rhizopus microsporus var. oligosporus by EUCAST method; type: functional; outline: as §1
[21] = test system: Trichosporon inkin; assay: Antifungal activity against Trichosporon inkin by EUCAST method; type: functional; outline: as §4
[22] = test system: Mucor; assay: Antifungal activity against Mucor species; type: functional
[23] = test system: Saccharomyces cerevisiae; assay: Antifungal activity against Saccharomyces cerevisiae by EUCAST method; type: functional
Outline: (§5)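 EUCAST broth microdilution for yeasts in flat-bottom plates, RPMI 1640 with 2% glucose, inoculum 0.5 × 105 to 2.5 × 10^5 CFU/ml. […] MFC is the lowest concentration giving 99% killing.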

[24] = test system: Pichia kudriavzevii; assay: Antifungal activity against Candida krusei; type: functional; outline: as §5
[25] = test system: Aspergillus niger; assay: Antifungal activity against Aspergillus niger by EUCAST method; type: functional
[26] = test system: Candida tropicalis; assay: Antifungal activity against Candida tropicalis; type: functional; outline: as §2
[27] = test system: Cunninghamella; assay: Antifungal activity against Cunninghamella species by EUCAST method; type: functional; conditions: read-out: MEC
[28] = test system: Rhizomucor; assay: Antifungal activity against Rhizomucor species by EUCAST method; type: functional; conditions: read-out: MEC; outline: as §1
[29] = test system: Candida albicans; assay: Antifungal activity against Candida albicans by EUCAST method; type: functional; outline: as §2
[30] = test system: Lomentospora prolificans; assay: Antifungal activity against Scedosporium prolificans by EUCAST method; type: functional; conditions: read-out: MEC; outline: as §1
[31] = test system: Aspergillus fumigatus; assay: Antifungal activity against Aspergillus fumigatus by EUCAST method; type: functional
[32] = test system: Mucor hiemalis; assay: Antifungal activity against Mucor hiemalis; type: functional
[33] = test system: Absidia; assay: Antifungal activity against Absidia species by EUCAST method; type: functional; conditions: read-out: MEC
[34] = test system: Geotrichum candidum; assay: Antifungal activity against Geotrichum candidum by EUCAST method; type: functional
[35] = test system: Scedosporium apiospermum; assay: Antifungal activity against Scedosporium apiospermum by EUCAST method; type: functional; conditions: read-out: MEC; outline: as §1
[36] = test system: Aspergillus terreus; assay: Antifungal activity against Aspergillus terreus by EUCAST method; type: functional

For CC[C@H](C)C[C@H](C)CCCCCCCCC(=O)N[C@H]1C[C@@H](O)[C@@H](NCCN)NC(=O)[C@@H]2[C@@H](O)CCN2C(=O)[C@H]([C@H](O)CCN)NC(=O)[C@H]([C@H](O)[C@@H](O)c2ccc(O)cc2)NC(=O)[C@@H]2C[C@@H](O)CN2C(=O)[C@H]([C@@H](C)O)NC1=O [CASPOFUNGIN], the MFC [1] was > 8 µg/mL, the MIC [2] was 0.82 µg/mL (≈ 0.75 µM) and the minimal effective concentration [3] was > 8 µg/mL. For the same compound, the MFC [4] was > 8 µg/mL, the MFC [5] was > 8 µg/mL and the MFC [6] was > 8 µg/mL. For the same compound, the minimal effective concentration [7] was > 8 µg/mL, the MEC [8] was > 8 µg/mL and the MFC [9] was > 8 µg/mL. For the same compound, the MIC [10] was 0.32 µg/mL (≈ 0.293 µM), the MIC [11] was 4 µg/mL (≈ 3.66 µM) and the MFC [12] was > 8 µg/mL. The MFC [13] was > 8 µg/mL, the MIC [14] was 0.32 µg/mL (≈ 0.293 µM) and the MFC [15] was > 8 µg/mL. For the same compound, the MFC [16] was > 8 µg/mL, the MIC [17] was 5.33 µg/mL (≈ 4.88 µM) and the minimal effective concentration [18] was > 8 µg/mL. The MFC [19] was > 8 µg/mL, the MEC [20] was > 8 µg/mL and the MIC [21] was 5.33 µg/mL (≈ 4.88 µM). For the same compound, the MFC [22] was > 8 µg/mL, the MIC [23] was 1.3 µg/mL (≈ 1.19 µM) and the MFC [24] was 2 µg/mL (≈ 1.83 µM). The MIC [25] was 0.36 µg/mL (≈ 0.329 µM), the minimal effective concentration ([25]; read-out: MEC) was 0.25 µg/mL and the MFC [26] was 0.5 µg/mL (≈ 0.457 µM). The minimal effective concentration [27] was > 8 µg/mL, the minimal effective concentration [28] was > 8 µg/mL and the MIC [29] was 0.14 µg/mL (≈ 0.128 µM). For the same compound, the minimal effective concentration [30] was > 8 µg/mL, the MIC [31] was 0.45 µg/mL (≈ 0.412 µM) and the minimal effective concentration ([31]; read-out: MEC) was 0.25 µg/mL. For the same compound, the MFC [32] was > 8 µg/mL, the minimal effective concentration [33] was > 8 µg/mL and the MIC [34] was 3 µg/mL (≈ 2.74 µM). The minimal effective concentration [35] was > 8 µg/mL and the MIC [36] was 0.19 µg/mL (≈ 0.174 µM).
